In brackets after ≈: the same amount, converted by molar mass. Peptide text beside a SMILES is read from it.
What was measured:
[1] = system: Staphylococcus epidermidis; experiment: Antimicrobial activity against Staphylococcus epidermidis; assay type: functional
[2] = system: Escherichia coli; experiment: Antimicrobial activity against Escherichia coli BL21; assay type: functional
Procedure, shortened: (§1)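 MICs were determined by standard methods on the gram-negative strains and on S. aureus strains 6538p (methicillin-sensitive) and BBA-41 (methicillin-resistant). Peptides had acetylated N termini and amidated C termini, and were purified by RP-HPLC. Reported as the range of values seen in at least three independent experiments.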

[3] = Selectivity index, Ratio of MIC for Escherichia coli BL21 to fraction of human erythrocyte hemolysis at 64 uM; assay type: functional
[4] = Selectivity index, Ratio of MIC for Staphylococcus aureus 6538p to fraction of human erythrocyte hemolysis at 64 uM; assay type: functional
[5] = system: Pseudomonas aeruginosa; experiment: Antimicrobial activity against Pseudomonas aeruginosa PAO1; assay type: functional; procedure, shortened: as §1
[6] = system: Staphylococcus aureus; experiment: Antimicrobial activity against Staphylococcus aureus 6538p; assay type: functional; procedure, shortened: as §1
[7] = system: Staphylococcus aureus; experiment: Antimicrobial activity against Staphylococcus aureus BBA-41; assay type: functional; procedure, shortened: as §1
[8] = Selectivity index, Ratio of MIC for Pseudomonas aeruginosa PAO1 to fraction of human erythrocyte hemolysis at 64 uM; assay type: functional
[9] = system: RAW264.7; experiment: Cytotoxicity against mouse RAW264.7 cell assessed as survival rate; assay type: functional; design: concentration or dose not given beside the values
Procedure, shortened: (§2)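 Cultured murine macrophages were exposed to peptide at a final concentration of 30 μM or 10 μM, depending on the peptide. Viability was read by MTT conversion to formazan. Results are percent survival versus buffer-treated controls, as mean and standard error of the mean of at least three independent experiments.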

[10] = species: Homo sapiens; experiment: Hemolysis of human erythrocyte at 64 uM; assay type: ADME
Procedure, shortened: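 Peptide (64 μM) was incubated with a 1% suspension of fresh human erythrocytes at 37°C for 1 h. Released hemoglobin was measured and expressed relative to cells lysed with 1% Triton X-100. Values are means of multiple independent experiments.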

[11] = system: J774.A1; experiment: Cytotoxicity against mouse […] cell assessed as survival rate; assay type: functional; design: concentration or dose not given beside the values; procedure, shortened: as §2
[12] = Selectivity index, Ratio of MIC for Staphylococcus epidermidis to fraction of human erythrocyte hemolysis at 64 uM; assay type: functional
[13] = system: RAW264.7; experiment: Cytotoxicity against mouse RAW264.7 cell assessed as survival rate at 10 uM; assay type: functional; procedure, shortened: as §2
[14] = system: J774.A1; experiment: Cytotoxicity against mouse […] cell assessed as survival rate at 10 uM; assay type: functional; procedure, shortened: as §2

MIC [1] [µM] | MIC [2] [µM] | MIC [5] [µM] | MIC [6] [µM] | MIC [7] [µM] | Structure (SMILES) | Selectivity Index [3] | Selectivity Index [4] | Selectivity Index [8] | Activity [9] [%] | Hemolysis [10] [%] | Activity [11] [%] | Selectivity Index [12] | Activity [13] [%] | Activity [14] [%]
0.5 (≈ 0.928 µg/mL) | 1 (≈ 1.86 µg/mL) | 1 (≈ 1.86 µg/mL) | > 16 | > 16 | CC[C@H](C)[C@H](NC(=O)[C@H](CCCCN)NC(=O)[C@H](CCCCN)NC(=O)[C@H](Cc1ccccc1)NC(=O)[C@H](CCCCN)NC(=O)[C@H](CCCCN)NC(=O)[C@H](Cc1c[nH]c2ccccc12)NC(=O)[C@H](CCCCN)NC(C)=O)C(=O)NCC(=O)N[C@@H](C)C(=O)N[C@H](C(=O)N[C@@H](CC(C)C)C(=O)N[C@@H](CCCCN)C(=O)N[C@@H](CCCCN)C(=O)N[C@@H](CC(C)C)C(N)=O)C(C)C (Ac-KWKKFKKIGAVLKKL-NH2) | 16.7 | <0.5 | 8.3 | 104 | 3 | 94 | 68 | – | –
0.5 (≈ 0.906 µg/mL) | 0.5 (≈ 0.906 µg/mL) | 2 (≈ 3.62 µg/mL) | 0.5 (≈ 0.906 µg/mL) | 1 (≈ 1.81 µg/mL) | CC[C@H](C)[C@H](NC(=O)[C@H](CCCCN)NC(=O)[C@H](CCCCN)NC(=O)[C@H](Cc1ccccc1)NC(=O)[C@H](CC(C)C)NC(=O)[C@H](CCCCN)NC(=O)[C@H](Cc1c[nH]c2ccccc12)NC(=O)[C@H](CCCCN)NC(C)=O)C(=O)NCC(=O)N[C@@H](C)C(=O)N[C@H](C(=O)N[C@@H](CC(C)C)C(=O)N[C@@H](CCCCN)C(=O)N[C@H](C(=O)N[C@@H](CC(C)C)C(N)=O)C(C)C)C(C)C (Ac-KWKLFKKIGAVLKVL-NH2) | 2.2 | 1.1 | 0.56 | – | 45 | – | 2.2 | 21 | 16
0.5 (≈ 0.914 µg/mL) | 0.25 (≈ 0.457 µg/mL) | 0.5 (≈ 0.914 µg/mL) | 16 (≈ 29.2 µg/mL) | > 16 | CC[C@H](C)[C@H](NC(=O)[C@H](CCCCN)NC(=O)[C@H](CCCCN)NC(=O)[C@H](Cc1ccccc1)NC(=O)[C@H](CCCCN)NC(=O)[C@H](CCCCN)NC(=O)[C@H](Cc1c[nH]c2ccccc12)NC(=O)[C@H](CCCCN)NC(C)=O)C(=O)NCC(=O)N[C@@H](C)C(=O)N[C@H](C(=O)N[C@@H](CC(C)C)C(=O)N[C@@H](CCCCN)C(=O)N[C@H](C(=O)N[C@@H](CC(C)C)C(N)=O)C(C)C)C(C)C (Ac-KWKKFKKIGAVLKVL-NH2) | 9.5 | 0.3 | 4.8 | 73 | 21 | 81 | 9.5 | – | –
0.25 (≈ 0.471 µg/mL) | 0.5 (≈ 0.942 µg/mL) | 0.5 (≈ 0.942 µg/mL) | 16 (≈ 30.2 µg/mL) | > 16 | CC[C@H](C)[C@H](NC(=O)[C@H](CCCCN)NC(=O)[C@H](CCCCN)NC(=O)[C@H](Cc1ccccc1)NC(=O)[C@H](CCCCN)NC(=O)[C@H](CCCCN)NC(=O)[C@H](Cc1c[nH]c2ccccc12)NC(=O)[C@H](CCCCN)NC(C)=O)C(=O)NCC(=O)N[C@@H](CCCCN)C(=O)N[C@H](C(=O)N[C@@H](CC(C)C)C(=O)N[C@@H](CCCCN)C(=O)N[C@H](C(=O)N[C@@H](CC(C)C)C(N)=O)C(C)C)C(C)C (Ac-KWKKFKKIGKVLKVL-NH2) | 22 | 0.7 | 11 | 86 | 9 | 88 | 44 | – | –
0.5 (≈ 0.935 µg/mL) | 0.5 (≈ 0.935 µg/mL) | 1 (≈ 1.87 µg/mL) | 1 (≈ 1.87 µg/mL) | 4 (≈ 7.48 µg/mL) | CC[C@H](C)[C@H](NC(=O)[C@H](CCCCN)NC(=O)[C@H](CCCCN)NC(=O)[C@H](Cc1ccccc1)NC(=O)[C@H](CC(C)C)NC(=O)[C@H](CCCCN)NC(=O)[C@H](Cc1c[nH]c2ccccc12)NC(=O)[C@H](CCCCN)NC(C)=O)C(=O)NCC(=O)N[C@@H](CCCCN)C(=O)N[C@H](C(=O)N[C@@H](CC(C)C)C(=O)N[C@@H](CCCCN)C(=O)N[C@H](C(=O)N[C@@H](CC(C)C)C(N)=O)C(C)C)C(C)C (Ac-KWKLFKKIGKVLKVL-NH2) | 1.5 | 0.8 | 0.4 | 56 | 67 | 43 | 3 | – | –
0.25 (≈ 0.46 µg/mL) | 1 (≈ 1.84 µg/mL) | 2 (≈ 3.68 µg/mL) | 4 (≈ 7.37 µg/mL) | 8 (≈ 14.7 µg/mL) | CC[C@H](C)[C@H](NC(=O)[C@H](CCCCN)NC(=O)[C@H](CCCCN)NC(=O)[C@H](Cc1ccccc1)NC(=O)[C@H](CC(C)C)NC(=O)[C@H](CCCCN)NC(=O)[C@H](Cc1c[nH]c2ccccc12)NC(=O)[C@H](CCCCN)NC(C)=O)C(=O)NCC(=O)N[C@@H](C)C(=O)N[C@H](C(=O)N[C@@H](CC(C)C)C(=O)N[C@@H](CCCCN)C(=O)N[C@@H](CCCCN)C(=O)N[C@@H](CC(C)C)C(N)=O)C(C)C (Ac-KWKLFKKIGAVLKKL-NH2) | 6.25 | 3 | 6.25 | 88 | 4 | 74 | 48 | – | –
0.25 (≈ 0.475 µg/mL) | 1 (≈ 1.9 µg/mL) | 1 (≈ 1.9 µg/mL) | 4 (≈ 7.59 µg/mL) | 16 (≈ 30.4 µg/mL) | CC[C@H](C)[C@H](NC(=O)[C@H](CCCCN)NC(=O)[C@H](CCCCN)NC(=O)[C@H](Cc1ccccc1)NC(=O)[C@H](CC(C)C)NC(=O)[C@H](CCCCN)NC(=O)[C@H](Cc1c[nH]c2ccccc12)NC(=O)[C@H](CCCCN)NC(C)=O)C(=O)NCC(=O)N[C@@H](CCCCN)C(=O)N[C@H](C(=O)N[C@@H](CC(C)C)C(=O)N[C@@H](CCCCN)C(=O)N[C@@H](CCCCN)C(=O)N[C@@H](CC(C)C)C(N)=O)C(C)C (Ac-KWKLFKKIGKVLKKL-NH2) | 12.5 | 1.5 | 6.25 | 57 | 8 | 45 | 50 | – | –

— ChEMBL document CHEMBL1275574, “Lysine-enriched cecropin-mellitin antimicrobial peptides with enhanced selectivity” (Antimicrob Agents Chemother, 2008)
